Published values gathered from unrelated publications.
Target: Serine/threonine-protein kinase 35 (STK35, Homo sapiens, UniProt Q8TDR2)

The remaining binding of `c1cnn2ncc(-c3ccnc(N4CCC45COC5)n3)c2c1` is reported as 100% (binding; 1 µM).
`COc1cnc(Nc2cccc(S(N)(=O)=O)c2)nc1N1CCN(c2ccccc2)CC1` gave a remaining binding of 100% (binding, competition with immobilised ligand; 1 µM).
For `CN(C)c1nccc(-c2cnc3ncccn23)n1`, the remaining binding was 100% (binding; 1 µM).
For `Nc1ncc2c(n1)-c1c([nH]c3ccc(C#CC4CC4)cc13)CCCC2`, the remaining binding was 100% (binding, competition with immobilised ligand; 1 µM).
For `F[C@@H]1CCN(c2nccc(-c3cnn4ncccc34)n2)C1`, the remaining binding was 100% (binding; 1 µM).
`O=C(NCCCN1CCOCC1)c1ccc(Nc2nccc(-c3cc4ccccc4s3)n2)cc1` has a remaining binding of 92% (binding, competition with immobilised ligand; 1 µM).
For `C[C@H]1CCN(c2nccc(-c3cnn4ncccc34)n2)C1`, the remaining binding was 100% (binding; 1 µM).
For `CN(C)C(=O)Cn1cc(-c2nc(C3(c4ccc(-c5cnc(N)nc5)cc4)CC3)no2)cn1`, the remaining binding was 94% (cell-free assay, competition with immobilised ligand; 1 µM).
The remaining binding of `O=C(NCC1CCOCC1)c1n[nH]cc1NC(=O)c1c(F)cccc1F` is reported as 92% (binding, competition with immobilised ligand; 1 µM).
For `CCOC(=O)c1cc2cc(-c3cc(C(=O)NCc4ccc(C(=O)O)cc4)nn3C)ccc2[nH]1`, the remaining binding was 94% (cell-free assay, competition with immobilised ligand; 0.1 µM).
`C[C@@H](c1ccc(-n2cnc3c(N)ncnc32)cc1)N1CCc2nn(C)c(Cc3ccccc3)c2C1=O` gave a remaining binding of 83% (binding, competition with immobilised ligand; 0.1 µM).
`CN(CCCC(F)(F)F)c1nccc(-c2cnn3ncccc23)n1` gave a remaining binding of 100% (binding; 1 µM).
With `Cc1c[nH]c2nccc(Oc3c(F)cc(Nc4cc(Cl)nc(N)n4)cc3F)c12` the remaining binding was 94% (cell-free assay, competition with immobilised ligand; 0.1 µM).
`N[C@H]1CCN(c2nccc(-c3cnn4ncccc34)n2)C1` gave a remaining binding of 89% (binding; 1 µM).
`CC1=C(C#N)[C@@H](c2ccc3[nH]nc(C)c3c2)C(C#N)=C(c2ccc(Cl)cc2)N1` gave a remaining binding of 100% (cell-free assay, competition with immobilised ligand; 1 µM).
With `O=C(c1ccc(Nc2ncc(Cl)c(-c3cc4ccccc4s3)n2)cc1)N1CCC(N2CCCC2)CC1` the remaining binding was 67% (binding, competition with immobilised ligand; 1 µM).
The remaining binding of `O=C(Nc1cccnn1)N1CCC(=Cc2cccc(Oc3ccc(C(F)(F)F)cn3)c2)CC1` is reported as 100% (cell-free assay, competition with immobilised ligand; 1 µM).
`CN(C)c1nccc(-c2cnn3ncccc23)n1` has a remaining binding of 100% (binding; 1 µM).
`CN1CCN(c2cnc3c(C4CCN(C(=O)c5ccc(OC(F)(F)F)cc5N)CC4)ncnc3c2)CC1` has a remaining binding of 100% (cell-free assay, competition with immobilised ligand; 1 µM).
With `c1cncc(-c2cccc(Nc3nccc(NC4CCCCC4)n3)c2)c1` the remaining binding was 86% (binding, competition with immobilised ligand; 10 µM).
`COc1ccc2cc(OCC3(C(=O)O)CN(C(=O)c4ccc(F)cc4)C3)ccc2c1` has a remaining binding of 100% (cell-free assay, competition with immobilised ligand; 1 µM).
`O=C(c1ccc(Nc2nccc(-c3cc4ccccc4s3)n2)cc1)N1CCC(N2CCCC2)CC1` has a remaining binding of 100% (binding, competition with immobilised ligand; 1 µM).
